Results published in ChEMBL document CHEMBL1944543, “A facile 'click' approach to novel 15β-triazolyl-5α-androstane derivatives, and an evaluation of their antiproliferative activities in vitro” (Bioorg Med Chem, 2012).
Calls of active or inactive are those of the source. The rule behind the calls is not given here.

Assays:
MCF7 = test: Antiproliferative activity against human MCF7 cells after 72 hrs by MTT assay; assay type: functional, cell-based; details: MCF7, 72 h
Summary of the method: (§1)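 HeLa, MCF-7 and A431 cells were kept in minimal essential medium with 10% fetal bovine serum, 1% non-essential amino acids and antibiotic-antimycotic, at 37 °C in humidified 5% CO₂. Cells were seeded at 5000 cells/well, left overnight, then given compound-containing medium. Read-out was MTT colorimetric, with cisplatin as positive control. IC₅₀ came from fitted sigmoidal dose–response curves.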

HeLa [1] = test: Cell cycle arrest in human HeLa cells assessed as accumulation at G2/M phase after 24 hrs by flow cytometry; assay type: functional, cell-based
Summary of the method: (§2)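 HeLa cells were treated at […] for 24 or 48 h. Then 200,000 cells per condition were trypsinized, PBS-washed, fixed in cold 70% ethanol for 30 min on ice, washed twice and PI-stained for DNA. 20,000 events were recorded and subG1, G1, S and G2/M percentages computed, with subG1 taken as apoptotic. Values are means of three determinations, tested against control.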

HeLa [2] = test: Antiproliferative activity against human HeLa cells after 72 hrs by MTT assay; assay type: functional, cell-based; summary of the method: as §1
HeLa [3] = test: Cellular uptake in human HeLa cells after 24 hrs by fluorescence microscopy; assay type: ADME, cell-based
HeLa [4] = test: Induction of apoptosis in human HeLa cells assessed as nuclear condensation after 24 hrs by Hoechst 33258 staining based fluorescence microscopy; assay type: functional, cell-based
Summary of the method: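 Near-confluent HeLa cells were seeded at 5000 cells/well and exposed for 24 h to vehicle or compound at […]. Hoechst 33258 and PI were added at final 5 and 2 µg/mL, then incubated 1 h at 37 °C.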

A-431 = test: Antiproliferative activity against human A431 cells after 72 hrs by MTT assay; assay type: functional, cell-based; details: A-431, 72 h; summary of the method: as §1
HeLa [5] = test: Cell cycle arrest in human HeLa cells at 3 to 10 uM after 48 hrs by flow cytometry analysis; assay type: functional, cell-based; summary of the method: as §2
HeLa [6] = test: Cell cycle arrest in human HeLa cells assessed as accumulation at Sub-G1 phase at 3 to 10 uM after 24 hrs by flow cytometry analysis; assay type: functional, cell-based; summary of the method: as §2
HeLa [7] = test: Cell cycle arrest in human HeLa cells assessed as accumulation at S phase at 3 to 10 uM after 24 hrs by flow cytometry analysis; assay type: functional, cell-based; summary of the method: as §2
HeLa [8] = test: Cell cycle arrest in human HeLa cells assessed as accumulation at G2/M phase at 3 to 10 uM after 24 hrs by flow cytometry; assay type: functional, cell-based; summary of the method: as §2

Question: Which results are given for `CC(=O)O[C@H]1CC[C@@]2(C)[C@@H](CC[C@H]3[C@@H]4[C@H](n5cc(-c6ccc(C)cc6)nn5)CC(=O)[C@@]4(C)CC[C@@H]32)C1`?
Answer: IC50 (MCF7): 2.68 µM; Activity (HeLa [1]): Dose-dependent effect; IC50 (HeLa [2]): 10.3 µM; Drug uptake (HeLa [3]): Dose-dependent effect; Activity (HeLa [4]): Dose-dependent effect; IC50 (A-431): 10.7 µM

Question: How did the IC50 (MCF7) turn out when `CCCc1ccc(-c2cn([C@@H]3CC(=O)[C@@]4(C)CC[C@H]5[C@@H](CC[C@H]6C[C@@H](OC(C)=O)CC[C@@]65C)[C@H]34)nn2)cc1` was run?
Answer: Its IC50 is 8.4 µM.

Question: What about the IC50 (HeLa [2]) of the same molecule?
Answer: Its IC50 is 15 µM.

Question: What about the IC50 (A-431) of the same molecule?
Answer: Its IC50 is greater than 30 µM.

Question: With `COc1ccc2c(c1)CC[C@H]1[C@@H]3[C@H](n4cc(-c5ccccc5)nn4)C[C@H](O)[C@@]3(C)CC[C@H]21` as the molecule, how does the IC50 (MCF7) read?
Answer: Its IC50 is greater than 30 µM.

Question: And the IC50 (HeLa [2])?
Answer: Its IC50 is greater than 30 µM.

Question: What about the IC50 (A-431) of the same molecule?
Answer: Its IC50 is 1.7 µM.

Question: How did the IC50 (MCF7) turn out when `CC(=O)O[C@H]1CC[C@@]2(C)[C@@H](CC[C@H]3[C@@H]4[C@H](n5cc(-c6ccc(F)cc6)nn5)CC(=O)[C@@]4(C)CC[C@@H]32)C1` was run?
Answer: The IC50 was 3.39 µM.

Question: And the IC50 (HeLa [2])?
Answer: Its IC50 is 11 µM.

Question: What about the IC50 (A-431) of the same molecule?
Answer: Its IC50 is 16 µM.

Question: `CC(=O)O[C@H]1CC[C@@]2(C)[C@@H](CC[C@H]3[C@@H]4[C@H](n5cc(-c6ccccc6)nn5)CC(=O)[C@@]4(C)CC[C@@H]32)C1` was tested. Which IC50 (MCF7) did it give?
Answer: The IC50 was 1.69 µM.

Question: And the Activity (HeLa [1])?
Answer: Its Activity is “Dose-dependent effect”.

Question: What about the IC50 (HeLa [2]) of the same molecule?
Answer: Its IC50 is 9.16 µM.

Question: What about the Drug uptake (HeLa [3]) of the same molecule?
Answer: Its Drug uptake is “Dose-dependent effect”.

Question: What about the Activity (HeLa [4]) of the same molecule?
Answer: Its Activity is “Dose-dependent effect”.

Question: What about the IC50 (A-431) of the same molecule?
Answer: Its IC50 is 9.69 µM.

Question: And the Activity (HeLa [5])?
Answer: Its Activity is “Active”.

Question: And the Activity (HeLa [6])?
Answer: The Activity was “Active”.

Question: Which results are given for `CCCc1ccc(-c2cn([C@@H]3C[C@H](O)[C@@]4(C)CC[C@H]5[C@@H](CC[C@H]6C[C@@H](OC(C)=O)CC[C@@]65C)[C@H]34)nn2)cc1`?
Answer: IC50 (MCF7): > 30 µM; IC50 (HeLa [2]): 6.52 µM; Drug uptake (HeLa [3]): Dose-dependent effect; Activity (HeLa [7]): Active; Activity (HeLa [4]): Dose-dependent effect; IC50 (A-431): > 30 µM; Activity (HeLa [5]): Active; Activity (HeLa [6]): Active; Activity (HeLa [8]): inactive

Question: How did the IC50 (MCF7) turn out when `COc1ccc2c(c1)CC[C@H]1[C@@H]3[C@H](n4cc(-c5ccccc5)nn4)CC(=O)[C@@]3(C)CC[C@H]21` was run?
Answer: The IC50 was 11.3 µM.

Question: And the IC50 (HeLa [2])?
Answer: The IC50 was 14.9 µM.

Question: What about the IC50 (A-431) of the same molecule?
Answer: The IC50 was 4.77 µM.

Question: What does the source list for `CC(=O)O[C@H]1CC[C@@]2(C)[C@@H](CC[C@H]3[C@@H]4[C@H](n5cc(-c6ccc(C)cc6)nn5)C[C@H](O)[C@@]4(C)CC[C@@H]32)C1`?
Answer: IC50 (MCF7): 10.3 µM; Activity (HeLa [1]): Dose-dependent effect; IC50 (HeLa [2]): 9.4 µM; Drug uptake (HeLa [3]): Dose-dependent effect; Activity (HeLa [4]): Dose-dependent effect; IC50 (A-431): 22.4 µM; Activity (HeLa [5]): Active; Activity (HeLa [6]): Active

Question: With `CC(=O)O[C@H]1CC[C@@]2(C)[C@@H](CC[C@H]3[C@@H]4[C@H](n5cc(-c6ccc(F)cc6)nn5)C[C@H](O)[C@@]4(C)CC[C@@H]32)C1` as the molecule, how does the IC50 (MCF7) read?
Answer: The IC50 was greater than 30 µM.

Question: And the IC50 (HeLa [2])?
Answer: Its IC50 is greater than 30 µM.

Question: What about the IC50 (A-431) of the same molecule?
Answer: The IC50 was greater than 30 µM.

Question: How did the IC50 (MCF7) turn out when `CC(=O)O[C@H]1CC[C@@]2(C)[C@@H](CC[C@H]3[C@@H]4[C@H](n5cc(-c6ccccc6)nn5)C[C@H](O)[C@@]4(C)CC[C@@H]32)C1` was run?
Answer: The IC50 was 19.2 µM.

Question: And the Activity (HeLa [1])?
Answer: The Activity was “Dose-dependent effect”.

Question: What about the IC50 (HeLa [2]) of the same molecule?
Answer: The IC50 was 7.7 µM.

Question: What about the Drug uptake (HeLa [3]) of the same molecule?
Answer: The Drug uptake was “Dose-dependent effect”.

Question: What about the Activity (HeLa [4]) of the same molecule?
Answer: Its Activity is “Dose-dependent effect”.

Question: What about the IC50 (A-431) of the same molecule?
Answer: Its IC50 is 20.7 µM.

Question: What about the Activity (HeLa [5]) of the same molecule?
Answer: The Activity was “Active”.

Question: What about the Activity (HeLa [6]) of the same molecule?
Answer: Its Activity is “Active”.
